According to ChEMBL document CHEMBL1136094, “Novel, potent and selective cyclin D1/CDK4 inhibitors: indolo[6,7-a]pyrrolo[3,4-c]carbazoles” (Bioorg Med Chem Lett, 2003):

Legend:
[1] = target: Cyclin-dependent kinase 5/CDK5 activator 1 (Homo sapiens) (UniProt Q00535+Q15078); experiment: Inhibition of Cyclin-dependent kinase 5-p35nck5a at 500 nM; type: protein-complex assay; design: scale not given: the % may be the effect or the level left
How it was run: (§1)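 Panel profiling of isolated kinases with inhibitor at 100 nM and 500 nM. […] Remaining kinase activity is expressed as % of control and is the mean of duplicate assays.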

[2] = target: Inhibitor of nuclear factor kappa-B kinase subunit beta (Homo sapiens) (UniProt O14920); experiment: Inhibition of I-kappa-B-kinase beta at 500 nM; design: scale not given: the % may be the effect or the level left; how it was run: as §1
[3] = target: Rho-associated protein kinase 2 (Homo sapiens) (UniProt O75116); experiment: Inhibition of Protein kinase ROCK2 at 500 nM; design: scale not given: the % may be the effect or the level left
How it was run: (§2)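 Panel of 39 kinases, each tested at 100 and 500 nM inhibitor. […] Activity is expressed as % of control and is the mean of duplicate assays.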

[4] = target: Serine/threonine-protein kinase Chk2 (Homo sapiens) (UniProt O96017); experiment: Inhibition of Serine/threonine-protein kinase Chk2 at 500 nM; design: scale not given: the % may be the effect or the level left; how it was run: as §2
[5] = target: Mitogen-activated protein kinase 12 (Homo sapiens) (UniProt P53778); experiment: Inhibition of Stress activated protein kinase 3 at 100 nM; design: scale not given: the % may be the effect or the level left; how it was run: as §2
[6] = target: T1, Casein kinase II (Homo sapiens) (UniProt P67870+P68400+P19784); experiment: Inhibition of CK2 kinase at 100 nM; type: protein-complex assay; design: scale not given: the % may be the effect or the level left; how it was run: as §1
[7] = Inhibition of AMP-activated Protein Kinase at 100 nM; design: scale not given: the % may be the effect or the level left; how it was run: as §1
[8] = target: Protein kinase C theta type (Homo sapiens) (UniProt Q04759); experiment: Inhibition of Protein kinase C theta at 100 nM; design: scale not given: the % may be the effect or the level left; how it was run: as §2
[9] = target: Serine/threonine-protein kinase Chk2 (Homo sapiens) (UniProt O96017); experiment: Inhibition of Serine/threonine-protein kinase Chk2 at 100 nM; design: scale not given: the % may be the effect or the level left; how it was run: as §2
[10] = target: Tyrosine-protein kinase SYK (Homo sapiens) (UniProt P43405); experiment: Inhibition of Syk protein tyrosine kinase at 100 nM; design: scale not given: the % may be the effect or the level left; how it was run: as §2
[11] = target: 3-phosphoinositide-dependent protein kinase 1 (Homo sapiens) (UniProt O15530); experiment: Inhibition of PDK1 kinase at 100 nM; design: scale not given: the % may be the effect or the level left; how it was run: as §1
[12] = target: Mitogen-activated protein kinase 8 (Homo sapiens) (UniProt P45983); experiment: Inhibition of c-Jun N-terminal kinase 1-alpha 1 at 500 nM; design: scale not given: the % may be the effect or the level left; how it was run: as §2
[13] = target: Tyrosine-protein kinase Lyn (Homo sapiens) (UniProt P07948); experiment: Inhibition of Protein tyrosine kinase Lyn at 500 nM; design: scale not given: the % may be the effect or the level left; how it was run: as §2
[14] = target: RAF proto-oncogene serine/threonine-protein kinase (Homo sapiens) (UniProt P04049); experiment: Inhibition of RAF proto-oncogene serine/threonine-protein kinase at 500 nM; design: scale not given: the % may be the effect or the level left; how it was run: as §2
[15] = Inhibition of AMP-activated Protein Kinase at 500 nM; design: scale not given: the % may be the effect or the level left; how it was run: as §1
[16] = target: Mitogen-activated protein kinase kinase kinase 20 (Homo sapiens, UniProt Q9NYL2); experiment: Inhibition of MLK-7 kinase
[17] = target: Serine/threonine-protein kinase Chk1 (Homo sapiens) (UniProt O14757); experiment: Inhibition of Serine/threonine-protein kinase Chk1 at 500 nM; design: scale not given: the % may be the effect or the level left; how it was run: as §2
[18] = target: T2, Ribosomal protein S6 kinase (P70S6K) (Homo sapiens) (UniProt Q9UBS0+P23443); experiment: Inhibition of Ribosomal protein S6 kinase (p70S6K) at 100 nM; type: protein-complex assay; design: scale not given: the % may be the effect or the level left; how it was run: as §2
[19] = target: Serine/threonine-protein kinase N2 (Homo sapiens) (UniProt Q16513); experiment: Inhibition of PRK2 at 500 nM; design: scale not given: the % may be the effect or the level left; how it was run: as §1
[20] = target: cAMP-dependent protein kinase (PKA) (Homo sapiens, UniProt P22694+P17612+P22612); experiment: Inhibitory activity against Protein kinase A (Histone); type: protein assay
[21] = target: Calcium/calmodulin-dependent protein kinase type IV (Homo sapiens) (UniProt Q16566); experiment: Inhibition of Calcium/calmodulin-dependent protein kinase type IV at 500 nM; design: scale not given: the % may be the effect or the level left; how it was run: as §1
[22] = Percent control against SKG at compound concentration of 500 nM; how it was run: as §2
[23] = target: Proto-oncogene tyrosine-protein kinase Src (Homo sapiens) (UniProt P12931); experiment: Inhibition of c-Src protein tyrosine kinase at 100 nM; design: scale not given: the % may be the effect or the level left; how it was run: as §2
[24] = target: Tyrosine-protein kinase Lck (Homo sapiens) (UniProt P06239); experiment: Inhibition of p56 Lck tyrosine kinase at 500 nM; design: scale not given: the % may be the effect or the level left; how it was run: as §2
[25] = target: TGF-beta receptor type-2 (Homo sapiens, UniProt P37173); experiment: Inhibition of TGF-beta type II receptor
[26] = target: Mitogen-activated protein kinase 14 (Homo sapiens, UniProt Q16539); experiment: Inhibition of Mitogen-activated protein kinase p38 alpha
[27] = target: CDK3/cyclin E (Homo sapiens) (UniProt P24864+O96020+Q00526); experiment: Inhibition of Cyclin E-cyclin-dependent kinase 3 at 100 nM; type: protein-complex assay; design: scale not given: the % may be the effect or the level left; how it was run: as §1
[28] = target: T2, Ribosomal protein S6 kinase (P70S6K) (Homo sapiens); experiment: Inhibition of Ribosomal protein S6 kinase (p70S6K) at 500 nM; type: protein-complex assay; design: scale not given: the % may be the effect or the level left; how it was run: as §2
[29] = target: 3-phosphoinositide-dependent protein kinase 1 (Homo sapiens) (UniProt O15530); experiment: Inhibition of PDK1 kinase at 500 nM; design: scale not given: the % may be the effect or the level left; how it was run: as §1
[30] = target: Protein kinase C alpha type (Homo sapiens) (UniProt P17252); experiment: Inhibition of Protein kinase C alpha at 100 nM; design: scale not given: the % may be the effect or the level left; how it was run: as §1
[31] = target: Tyrosine-protein kinase Fyn (Homo sapiens) (UniProt P06241); experiment: Inhibition of Fyn protein kinase at 100 nM; design: scale not given: the % may be the effect or the level left; how it was run: as §1
[32] = target: Dual specificity mitogen-activated protein kinase kinase 4 (Homo sapiens) (UniProt P45985); experiment: Inhibition of mitogen-activated protein kinase kinase 4 at 500 nM; design: scale not given: the % may be the effect or the level left; how it was run: as §2
[33] = target: T3, Casein kinase I (Homo sapiens) (UniProt Q9HCP0+P78368+P48730+P49674+P48729); experiment: Inhibition of CK1 kinase at 100 nM; type: protein assay; design: scale not given: the % may be the effect or the level left; how it was run: as §1
[34] = target: Glycogen synthase kinase-3 beta (Homo sapiens, UniProt P49841); experiment: Inhibition of Glycogen synthase kinase-3 beta
[35] = target: T1, Casein kinase II (Homo sapiens); experiment: Inhibition of CK2 kinase at 500 nM; type: protein-complex assay; design: scale not given: the % may be the effect or the level left; how it was run: as §1
[36] = target: Ribosomal protein S6 kinase alpha-5 (Homo sapiens) (UniProt O75582); experiment: Inhibition of MSK-1 kinase at 500 nM; design: scale not given: the % may be the effect or the level left; how it was run: as §1
[37] = target: T3, Casein kinase I (Homo sapiens); experiment: Inhibition of CK1 kinase at 500 nM; type: protein assay; design: scale not given: the % may be the effect or the level left; how it was run: as §1
[38] = test system: NCI-H460; experiment: In vitro antiproliferative activity against human carcinoma cell line H460 (lung); type: functional, cell-based
[39] = target: Mitogen-activated protein kinase 12 (Homo sapiens) (UniProt P53778); experiment: Inhibition of Stress activated protein kinase 3 at 500 nM; design: scale not given: the % may be the effect or the level left; how it was run: as §2
[40] = target: Dual specificity mitogen-activated protein kinase kinase 6 (Homo sapiens) (UniProt P52564); experiment: Inhibition of mitogen-activated protein kinase kinase 6 at 500 nM; design: scale not given: the % may be the effect or the level left; how it was run: as §2
[41] = target: Dual specificity mitogen-activated protein kinase kinase 1 (Homo sapiens) (UniProt Q02750); experiment: Inhibition of Mitogen activated protein kinase kinase kinase 1 at 100 nM; design: scale not given: the % may be the effect or the level left
[42] = target: Tyrosine-protein kinase Blk (Homo sapiens) (UniProt P51451); experiment: Inhibition of B lymphoid tyrosine kinase at 500 nM; design: scale not given: the % may be the effect or the level left; how it was run: as §1
[43] = target: Serine/threonine-protein kinase N2 (Homo sapiens) (UniProt Q16513); experiment: Inhibition of PRK2 at 100 nM; design: scale not given: the % may be the effect or the level left; how it was run: as §1
[44] = target: MAP kinase-activated protein kinase 5 (Homo sapiens) (UniProt Q8IW41); experiment: Inhibition of Protein kinase PRAK at 100 nM; design: scale not given: the % may be the effect or the level left; how it was run: as §2
[45] = test system: HCT-116; experiment: In vitro antiproliferative activity against human carcinoma cell line HCT116 (colon); type: functional, cell-based
[46] = target: Mitogen-activated protein kinase 8 (Homo sapiens) (UniProt P45983); experiment: Inhibition of c-Jun N-terminal kinase 1-alpha 1 at 100 nM; design: scale not given: the % may be the effect or the level left; how it was run: as §2

Mitogen-activated protein kinase 12 (Homo sapiens), sequence (P53778 whole entry): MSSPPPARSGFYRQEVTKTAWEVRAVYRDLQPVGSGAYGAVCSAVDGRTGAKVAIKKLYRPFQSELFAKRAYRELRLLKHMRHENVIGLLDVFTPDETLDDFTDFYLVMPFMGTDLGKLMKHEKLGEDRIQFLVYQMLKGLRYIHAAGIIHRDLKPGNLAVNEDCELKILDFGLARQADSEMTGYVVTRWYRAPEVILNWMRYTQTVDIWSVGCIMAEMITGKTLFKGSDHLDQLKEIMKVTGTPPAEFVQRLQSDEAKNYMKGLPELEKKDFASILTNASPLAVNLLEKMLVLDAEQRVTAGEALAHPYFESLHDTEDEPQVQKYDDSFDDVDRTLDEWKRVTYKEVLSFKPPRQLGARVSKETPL
Serine/threonine-protein kinase Chk2 (Homo sapiens), sequence (O96017 whole entry): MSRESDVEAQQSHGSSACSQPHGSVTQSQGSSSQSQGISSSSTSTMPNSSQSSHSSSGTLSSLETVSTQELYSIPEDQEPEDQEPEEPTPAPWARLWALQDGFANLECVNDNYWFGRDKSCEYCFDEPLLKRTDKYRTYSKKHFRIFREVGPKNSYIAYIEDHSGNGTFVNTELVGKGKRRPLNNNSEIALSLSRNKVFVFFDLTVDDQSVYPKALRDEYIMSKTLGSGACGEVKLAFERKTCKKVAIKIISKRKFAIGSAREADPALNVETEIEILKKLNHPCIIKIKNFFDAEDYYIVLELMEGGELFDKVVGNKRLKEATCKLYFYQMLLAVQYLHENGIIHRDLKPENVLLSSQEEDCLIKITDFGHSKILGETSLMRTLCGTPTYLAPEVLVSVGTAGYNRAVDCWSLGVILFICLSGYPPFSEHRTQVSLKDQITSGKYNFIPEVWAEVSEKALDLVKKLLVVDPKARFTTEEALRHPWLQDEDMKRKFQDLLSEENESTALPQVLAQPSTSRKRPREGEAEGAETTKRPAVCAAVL
3-phosphoinositide-dependent protein kinase 1 (Homo sapiens), sequence (O15530 whole entry): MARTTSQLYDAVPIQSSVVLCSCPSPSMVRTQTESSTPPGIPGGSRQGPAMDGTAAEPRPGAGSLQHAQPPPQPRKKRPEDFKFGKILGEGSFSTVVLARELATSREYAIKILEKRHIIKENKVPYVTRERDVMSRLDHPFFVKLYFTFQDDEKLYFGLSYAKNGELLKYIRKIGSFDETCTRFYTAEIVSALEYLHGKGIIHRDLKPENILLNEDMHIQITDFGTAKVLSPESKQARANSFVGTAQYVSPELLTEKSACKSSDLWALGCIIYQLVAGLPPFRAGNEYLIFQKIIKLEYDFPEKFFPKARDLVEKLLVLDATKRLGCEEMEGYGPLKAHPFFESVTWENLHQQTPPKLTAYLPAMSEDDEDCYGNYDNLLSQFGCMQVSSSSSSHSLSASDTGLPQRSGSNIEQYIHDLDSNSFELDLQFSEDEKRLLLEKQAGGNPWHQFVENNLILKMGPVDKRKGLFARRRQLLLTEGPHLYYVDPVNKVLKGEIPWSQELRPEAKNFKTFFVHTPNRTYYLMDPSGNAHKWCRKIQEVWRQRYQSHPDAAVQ
Serine/threonine-protein kinase N2 (Homo sapiens), sequence (Q16513 whole entry, looked up): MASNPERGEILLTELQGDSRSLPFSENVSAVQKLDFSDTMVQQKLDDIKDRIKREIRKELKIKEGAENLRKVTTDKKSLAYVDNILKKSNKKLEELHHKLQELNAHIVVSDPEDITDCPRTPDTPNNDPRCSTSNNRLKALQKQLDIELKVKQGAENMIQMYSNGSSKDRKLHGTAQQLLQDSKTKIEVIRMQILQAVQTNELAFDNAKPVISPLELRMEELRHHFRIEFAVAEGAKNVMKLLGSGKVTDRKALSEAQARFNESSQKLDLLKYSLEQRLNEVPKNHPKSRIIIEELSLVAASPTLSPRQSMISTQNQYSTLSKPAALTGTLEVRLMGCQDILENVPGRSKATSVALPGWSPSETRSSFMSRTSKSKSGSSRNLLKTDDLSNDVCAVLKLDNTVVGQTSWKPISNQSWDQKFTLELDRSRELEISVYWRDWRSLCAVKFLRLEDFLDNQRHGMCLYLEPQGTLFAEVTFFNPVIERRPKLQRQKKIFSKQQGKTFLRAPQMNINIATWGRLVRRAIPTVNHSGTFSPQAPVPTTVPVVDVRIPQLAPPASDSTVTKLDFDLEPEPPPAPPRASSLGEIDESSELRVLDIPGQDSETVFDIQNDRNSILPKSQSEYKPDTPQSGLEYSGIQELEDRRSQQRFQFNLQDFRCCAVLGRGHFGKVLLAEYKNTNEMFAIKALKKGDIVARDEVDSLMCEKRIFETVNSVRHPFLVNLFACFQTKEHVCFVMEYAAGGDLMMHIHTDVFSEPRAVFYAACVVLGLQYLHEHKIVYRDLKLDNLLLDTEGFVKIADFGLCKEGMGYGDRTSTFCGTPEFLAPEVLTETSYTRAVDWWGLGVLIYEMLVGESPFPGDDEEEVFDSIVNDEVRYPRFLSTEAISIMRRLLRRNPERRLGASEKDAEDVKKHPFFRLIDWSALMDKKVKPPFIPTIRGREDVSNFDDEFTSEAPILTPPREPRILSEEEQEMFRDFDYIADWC
Mitogen-activated protein kinase 8 (Homo sapiens), sequence (P45983 whole entry): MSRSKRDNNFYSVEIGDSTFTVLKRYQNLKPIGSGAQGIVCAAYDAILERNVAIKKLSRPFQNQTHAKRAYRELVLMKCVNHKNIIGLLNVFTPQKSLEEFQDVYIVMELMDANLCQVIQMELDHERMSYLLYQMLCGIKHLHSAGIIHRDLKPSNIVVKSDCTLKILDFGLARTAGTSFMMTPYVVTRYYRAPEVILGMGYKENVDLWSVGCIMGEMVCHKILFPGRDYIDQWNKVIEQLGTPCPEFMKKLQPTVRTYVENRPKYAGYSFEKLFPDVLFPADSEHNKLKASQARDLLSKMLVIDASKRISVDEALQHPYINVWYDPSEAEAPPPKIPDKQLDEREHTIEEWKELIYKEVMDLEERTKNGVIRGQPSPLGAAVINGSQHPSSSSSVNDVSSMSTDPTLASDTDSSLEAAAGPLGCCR
Proto-oncogene tyrosine-protein kinase Src (Homo sapiens), sequence (P12931 2-536 limits assumed): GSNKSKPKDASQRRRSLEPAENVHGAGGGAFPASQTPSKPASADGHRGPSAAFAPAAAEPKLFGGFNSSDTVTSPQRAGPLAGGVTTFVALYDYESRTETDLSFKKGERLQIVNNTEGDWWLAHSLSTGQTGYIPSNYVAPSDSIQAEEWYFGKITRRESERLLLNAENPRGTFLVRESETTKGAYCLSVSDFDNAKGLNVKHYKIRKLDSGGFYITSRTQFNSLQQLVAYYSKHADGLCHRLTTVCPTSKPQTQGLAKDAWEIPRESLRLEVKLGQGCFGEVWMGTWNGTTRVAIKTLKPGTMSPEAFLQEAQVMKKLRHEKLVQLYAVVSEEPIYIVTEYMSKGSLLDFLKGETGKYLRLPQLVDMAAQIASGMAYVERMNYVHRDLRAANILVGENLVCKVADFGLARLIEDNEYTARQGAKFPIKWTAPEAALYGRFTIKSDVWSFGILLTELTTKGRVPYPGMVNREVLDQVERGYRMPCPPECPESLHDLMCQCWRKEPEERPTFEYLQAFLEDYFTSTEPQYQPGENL
TGF-beta receptor type-2, sequence (P37173 whole entry): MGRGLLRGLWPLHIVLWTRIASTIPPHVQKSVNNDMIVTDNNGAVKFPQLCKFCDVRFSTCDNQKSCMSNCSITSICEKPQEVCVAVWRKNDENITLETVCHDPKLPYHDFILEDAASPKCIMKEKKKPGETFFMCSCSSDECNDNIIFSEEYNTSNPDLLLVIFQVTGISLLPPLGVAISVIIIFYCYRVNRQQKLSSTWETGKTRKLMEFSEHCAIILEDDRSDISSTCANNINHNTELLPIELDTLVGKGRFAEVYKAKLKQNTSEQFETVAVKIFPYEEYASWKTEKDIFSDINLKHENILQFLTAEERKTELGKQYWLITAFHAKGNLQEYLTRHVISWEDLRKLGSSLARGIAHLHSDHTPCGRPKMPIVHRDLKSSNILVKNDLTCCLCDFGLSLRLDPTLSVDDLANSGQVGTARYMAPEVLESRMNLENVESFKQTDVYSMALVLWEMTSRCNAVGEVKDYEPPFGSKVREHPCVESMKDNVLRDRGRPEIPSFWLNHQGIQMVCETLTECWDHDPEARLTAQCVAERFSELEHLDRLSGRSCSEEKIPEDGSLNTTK
Mitogen-activated protein kinase 14, sequence (Q16539 whole entry): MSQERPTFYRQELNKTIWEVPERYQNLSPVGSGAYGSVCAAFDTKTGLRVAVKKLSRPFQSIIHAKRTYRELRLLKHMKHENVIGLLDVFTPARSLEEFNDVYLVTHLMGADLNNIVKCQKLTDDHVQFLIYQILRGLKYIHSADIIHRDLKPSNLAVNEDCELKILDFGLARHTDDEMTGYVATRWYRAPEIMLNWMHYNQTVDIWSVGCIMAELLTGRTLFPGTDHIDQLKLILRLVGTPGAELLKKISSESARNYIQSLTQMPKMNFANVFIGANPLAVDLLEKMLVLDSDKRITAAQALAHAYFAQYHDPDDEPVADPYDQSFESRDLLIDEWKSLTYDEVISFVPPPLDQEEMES

SMILES: Cn1ccc2ccc3c4[nH]c5c(CCCN[C@H]6CC[C@H](O)CC6)cccc5c4c4c(c3c21)C(=O)NC4=O
- Control [1]: 62%
- Control [2]: 106%
- Control [3]: 62%
- Control [4]: 53%
- Control [5]: 107%
- Control [6]: 99%
- Control [7]: 98%
- Control [8]: 82%
- Control [9]: 84%
- Control [10]: 94%
- Control [11]: 104%
- Control [12]: 88%
- Control [13]: 18%
- Control [14]: 107%
- Control [15]: 95%
- IC50 [16]: 9.97 µM
- Control [17]: 70%
- Control [18]: 93%
- Control [19]: 88%
- IC50 [20]: 2.93 µM
- Control [21]: 102%
- Control [22]: 84%
- Control [23]: 100%
- Control [24]: 60%
- IC50 [25]: > 20 µM
- IC50 [26]: 20.2 µM
- Control [27]: 89%
- Control [28]: 85%
- Control [29]: 65%
- Control [30]: 100%
- Control [31]: 92%
- Control [32]: 84%
- Control [33]: 98%
- IC50 [34]: > 20 µM
- Control [35]: 94%
- Control [36]: 90%
- Control [37]: 89%
- IC50 [38]: 1670 nM
- Control [39]: 109%
- Control [40]: 98%
- Control [41]: 95%
- Control [42]: 14%
- Control [43]: 97%
- Control [44]: 86%
- IC50 [45]: 1050 nM
- Control [46]: 99%
